Results on three molecules are retold here after ChEMBL document CHEMBL3272249, “Esters of N-tert-butylarterenol. Long-acting new bronchodilators with reduced cardiac effects” (J Med Chem, 1976).

Structures are written as SMILES.

Data set [1] has as its system Canis familiaris. The data set can be described thus: Bronchodilator activity in dog assessed as degree of inhibition of carbachol or histamine-induced bronchoconstriction at 70 to 280 mg/kg, id relative to control. Format: functional, Canis lupus familiaris. The settings on record: dose mg/kg 70-280; route intraduodenal. The method in brief: (§1)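 Anesthetized dogs, trachea cannulated with a nonbreathing valve. Bronchoconstriction induced by iv carbachol (2–4 μg/kg) or histamine diphosphate (20–50 μg/kg) in separate animals, and airway pressure recorded by transducer. Drug stocks were made fresh in distilled water, diluted in saline and kept on ice. Read-out was percent inhibition of control constriction, averaged over at least three dogs per dose at the higher dose. Carbachol and histamine data were combined.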

Data set [2] deals with Canis familiaris. Put plainly: Cardiotoxicity in spontaneously respiring dog assessed as degree of increase in heart rate at 540 to 1080 mg/kg, intratracheal relative to control. Particulars: in vivo.
The test system of data set [3] is Canis familiaris. The data set can be described thus: Bronchodilator activity in dog assessed as time of inhibition of carbachol or histamine-induced bronchoconstriction at 70 to 280 mg/kg, id relative to control. The class given is functional, Canis lupus familiaris. Particulars: dose mg/kg 70-280; route intraduodenal. The method in brief: (§2)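 Anesthetized dogs with an airway cannula and a nonbreathing valve. Bronchoconstriction was induced by iv carbachol (2–4 μg/kg) or histamine diphosphate (20–50 μg/kg) and read as change in airway pressure by transducer. Each compound was tested against both agonists in different dogs, and the results were combined and averaged. Effect is % inhibition of control constriction, with at least three dogs per dose. Drugs were dissolved fresh in distilled water, diluted in saline and kept on ice.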

Data set [4] relates to Canis familiaris. The data set can be described thus: Bronchodilator activity in dog assessed as degree of inhibition of carbachol or histamine-induced bronchoconstriction at 540 to 1080 mg/kg, it relative to control. The class given is functional, Canis lupus familiaris. The settings on record: dose mg/kg 540-1080; route endotracheal. The method in brief: as §1
Data set [5] concerns Canis familiaris. The data set can be described thus: Cardiotoxicity in spontaneously respiring dog assessed as degree of increase in heart rate at 35 to 140 mg/kg, iv relative to control. Format: toxicity, organism-based, Canis lupus familiaris. On the set-up: dose 35-140 mg/kg, route intravenous. Particulars: in vivo. The method in brief:
(§3)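 Anesthetized, spontaneously respiring dogs. Heart rate was taken from a lead II EKG, and blood pressure from the right femoral artery by transducer. The increase in heart rate (beats/min) was scored on a graded scale with more than 4 dogs per dose, and its duration was recorded. Drugs were dissolved fresh in distilled water, diluted in physiological saline and kept on ice.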

The subject of data set [6] is Canis familiaris. The data set can be described thus: Cardiotoxicity in spontaneously respiring dog assessed as time of increase in heart rate at 540 to 1080 mg/kg, it relative to control. The settings on record: in vivo.
For data set [7], the system named is Canis familiaris. Put plainly: Bronchodilator activity in dog assessed as time of inhibition of carbachol or histamine-induced bronchoconstriction at 540 to 1080 mg/kg, it relative to control. The class given is functional, Canis lupus familiaris. Particulars: dose mg/kg 540-1080; route endotracheal. The method in brief:
as §2

Data set [8] relates to Canis familiaris. Put plainly: Cardiotoxicity in spontaneously respiring dog assessed as time of increase in heart rate at 70 to 280 mg/kg, id relative to control. The class given is toxicity, organism-based, Canis lupus familiaris. More on the design: dose 70-280 mg/kg, route intraduodenal. Particulars: in vivo, other. The method in brief:
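Anesthetized, spontaneously respiring dogs. Heart rate monitored by lead II EKG, with blood pressure taken from the right femoral artery by pressure transducer and recorded on a polygraph. Drug stocks made fresh in distilled water, diluted in physiological saline and kept on ice. Dosing was iv, id or it as listed. The duration of the heart-rate increase was recorded in h, with more than 4 dogs per dose.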

In data set [9] the test system is Canis familiaris. Put plainly: Cardiotoxicity in spontaneously respiring dog assessed as time of increase in heart rate at 35 to 140 mg/kg, iv relative to control. More on the design: dose 35-140 mg/kg, route intravenous. The class given is toxicity, organism-based, Canis lupus familiaris. Particulars: in vivo. The method in brief:
as §3

The test system of data set [10] is Canis familiaris. The data set can be described thus: Cardiotoxicity in spontaneously respiring dog assessed as degree of increase in heart rate at 70 to 280 mg/kg, id relative to control. The class given is toxicity, organism-based, Canis lupus familiaris. More on the design: dose 70-280 mg/kg, route intraduodenal. The settings on record: in vivo, other. The method in brief: as §3

In data set [11] the test system is Canis familiaris. The data set can be described thus: Bronchodilator activity in dog assessed as time of inhibition of carbachol or histamine-induced bronchoconstriction at 35 to 140 mg/kg, iv relative to control. The class given is functional, Canis lupus familiaris. Particulars: dose mg/kg 35-140. The method in brief: (§4)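 Dog airway model: anesthetized, cannulated via a nonbreathing valve, with airway pressure changes recorded after iv carbachol (2–4 μg/kg) or histamine diphosphate (20–50 μg/kg) challenge, each agonist in different animals. Compounds were given iv, intraduodenally or intratracheally from fresh aqueous stocks diluted in saline. Duration (h) of inhibition of induced bronchoconstriction was followed, and the two agonist datasets were pooled.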

Data set [12] has as its system Canis familiaris. The data set can be described thus: Bronchodilator activity in dog assessed as degree of inhibition of carbachol or histamine-induced bronchoconstriction at 35 to 140 mg/kg, iv relative to control. Format: functional, Canis lupus familiaris. Particulars: dose mg/kg 35-140. The method in brief: as §1
For data set [13], the system named is Canis familiaris. The data set can be described thus: Bronchodilator activity in dog assessed as time of inhibition of carbachol or histamine-induced bronchoconstriction at 590 to 1180 mg/kg, it relative to control. Particulars: dose mg/kg 590-1180; route endotracheal.
For data set [14], the system named is Canis familiaris. Put plainly: Bronchodilator activity in dog assessed as degree of inhibition of carbachol or histamine-induced bronchoconstriction at 590 to 1180 mg/kg, it relative to control. Particulars: dose mg/kg 590-1180; route endotracheal.
The subject of data set [15] is Canis familiaris. The data set can be described thus: Cardiotoxicity in spontaneously respiring dog assessed as time of increase in heart rate at 25 to 100 mg/kg, iv relative to control. The class given is toxicity, organism-based, Canis lupus familiaris. On the set-up: dose 25-100 mg/kg, route intravenous. The settings on record: in vivo. The method in brief:
as §3

Data set [16] relates to Canis familiaris. The data set can be described thus: Cardiotoxicity in spontaneously respiring dog assessed as degree of increase in heart rate at 25 to 100 mg/kg, iv relative to control. Format: toxicity, organism-based, Canis lupus familiaris. On the set-up: dose 25-100 mg/kg, route intravenous. The settings on record: in vivo. The method in brief: as §3
Data set [17] concerns Canis familiaris. The data set can be described thus: Bronchodilator activity in dog assessed as degree of inhibition of carbachol or histamine-induced bronchoconstriction at 50 to 100 mg/kg, id relative to control. Format: functional, Canis lupus familiaris. Particulars: dose mg/kg 50-100; route intraduodenal. The method in brief:
as §1

Data set [18] deals with Canis familiaris. The data set can be described thus: Bronchodilator activity in dog assessed as degree of inhibition of carbachol or histamine-induced bronchoconstriction at 25 to 100 mg/kg, iv relative to control. The class given is functional, Canis lupus familiaris. The settings on record: dose mg/kg 25-100. The method in brief:
as §1

For data set [19], the system named is Canis familiaris. Put plainly: Bronchodilator activity in dog assessed as time of inhibition of carbachol or histamine-induced bronchoconstriction at 25 to 100 mg/kg, iv relative to control. Format: functional, Canis lupus familiaris. The settings on record: dose mg/kg 25-100. The method in brief:
as §4

For data set [20], the system named is Canis familiaris. Put plainly: Bronchodilator activity in dog assessed as time of inhibition of carbachol or histamine-induced bronchoconstriction at 50 to 100 mg/kg, id relative to control. Particulars: dose mg/kg 50-100; route intraduodenal. Format: functional, Canis lupus familiaris. The method in brief: as §2

With `CS(=O)(=O)O.Cc1ccc(C(=O)Oc2ccc([C@@H](O)CNC(C)(C)C)cc2OC(=O)c2ccc(C)cc2)cc1`, the results for the “inhibition (INH)” value with Canis familiaris [1], with Canis familiaris [4] and in the data set with Canis familiaris [12] were over 70%, 45% and over 70%, respectively. Moreover, the Activity came to 5% with Canis familiaris [2], 20% in the data set on Canis familiaris [5] and 20% in the data set with Canis familiaris [10]. Also, the Time was over 5 h in the data set with Canis familiaris [3]; under 1 h in the data set with Canis familiaris [6]; over 5 h with Canis familiaris [7]; 2 h in the data set with Canis familiaris [8]; 2 h in the data set on Canis familiaris [9]; over 5 h with Canis familiaris [11].
For the molecule `CS(=O)(=O)O.Cc1cc(C)cc(C(=O)Oc2ccc([C@@H](O)CNC(C)(C)C)cc2OC(=O)c2cc(C)cc(C)c2)c1`, in the data set on Canis familiaris [13], the Time was under 3 h. Moreover, in the data set on Canis familiaris [14], the “inhibition (INH)” value is listed as 20%.
Regarding `COc1ccc(C(=O)Oc2ccc([C@@H](O)CNC(C)(C)C)cc2OC(=O)c2ccc(OC)cc2)cc1.Cl`, the Time in the data set on Canis familiaris [15] is under 2 h; in the data set on Canis familiaris [19] it was 1 h; in the data set on Canis familiaris [20], under 3 h. In addition, in the data set with Canis familiaris [16], the Activity is 20%. Besides, the “inhibition (INH)” value in the data set on Canis familiaris [17] and with Canis familiaris [18] was 20% in each case.
